# The list is not random: actives were taken first. Their share in the collection is about 2.3%.
# TRPC6 inhibitor: inhibitors of mouse TRPC6 channel | Q61143 | HEK293-TRPC6, membrane potential dye, ACh-evoked depolarization; active compounds read low | B-score at 10 µM | actives 1.1% (n = 310,000) | AID 2553;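 active means B-score under library mean minus 3 SD, initial fluorescence not abnormally high, positive integrated signal ratio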;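 further: B-score derived from integrated fluorescence ratio over the kinetic read; more negative B-score means stronger inhibition of depolarization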
# TRPC4 agonist: activators of mouse TRPC4 channel | Q9QUQ5 | HEK293 TRPC4beta/mu-opioid, Fluo4 calcium fluorescence; active compounds read high | B-score at 10 µM | actives 0.49% (n = 310,000);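 active means B-score above 5 SD of library B-scores, and initial fluorescence ratio not above library mean plus 5 SD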;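 further: positive B-score marks a calcium rise read as TRPC4 activation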
# Target sequence (Q9QUQ5 whole entry, looked up): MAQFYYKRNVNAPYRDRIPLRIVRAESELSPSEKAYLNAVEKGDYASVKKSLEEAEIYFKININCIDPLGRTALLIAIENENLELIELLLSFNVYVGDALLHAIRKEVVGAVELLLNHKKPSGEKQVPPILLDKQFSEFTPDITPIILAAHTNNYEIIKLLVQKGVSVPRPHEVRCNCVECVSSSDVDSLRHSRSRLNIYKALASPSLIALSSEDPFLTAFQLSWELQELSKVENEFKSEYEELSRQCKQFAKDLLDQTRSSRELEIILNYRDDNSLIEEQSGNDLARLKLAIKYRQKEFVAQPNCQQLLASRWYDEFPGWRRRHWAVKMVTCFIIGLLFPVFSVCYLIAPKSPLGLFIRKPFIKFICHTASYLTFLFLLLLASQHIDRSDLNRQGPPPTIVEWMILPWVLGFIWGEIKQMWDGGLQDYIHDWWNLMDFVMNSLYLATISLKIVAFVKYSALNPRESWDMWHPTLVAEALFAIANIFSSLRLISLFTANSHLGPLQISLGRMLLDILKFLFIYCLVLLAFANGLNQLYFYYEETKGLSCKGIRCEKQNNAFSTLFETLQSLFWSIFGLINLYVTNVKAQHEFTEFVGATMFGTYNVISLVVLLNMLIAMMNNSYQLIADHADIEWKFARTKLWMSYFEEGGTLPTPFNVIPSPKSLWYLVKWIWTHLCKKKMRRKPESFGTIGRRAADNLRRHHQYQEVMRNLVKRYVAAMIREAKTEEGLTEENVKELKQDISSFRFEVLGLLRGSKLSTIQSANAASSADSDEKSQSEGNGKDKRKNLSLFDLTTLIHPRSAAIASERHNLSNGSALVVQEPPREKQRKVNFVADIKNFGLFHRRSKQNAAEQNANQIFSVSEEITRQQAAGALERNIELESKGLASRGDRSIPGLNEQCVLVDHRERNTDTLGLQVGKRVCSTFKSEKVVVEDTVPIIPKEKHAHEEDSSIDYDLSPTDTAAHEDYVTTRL
#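 Material: HEK293 stable line with TRPC4beta plus mu-opioid receptor; technique: Fluo4 calcium-sensitive dye fluorescence, kinetic, 1 Hz baseline; timing: Fluo4 dye loading 45 min at room temperature, 110 s recording; controls: assay buffer as low control, maximal DAMGO as high control; read-out: integrated baseline-normalised fluorescence ratio, converted to per-well B score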
# TRPC4 potent: TRPC4 (mouse) allosteric potentiation. Q9QUQ5. HEK293 TRPC4beta/mu-opioid, DAMGO EC20, Fluo-4 Ca2+ flux; active compounds read high. B-score at 10 µM. actives 0.42% (n = 310,000). AID 2227;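 active means B-score of calcium response area above 5 SD of library B-scores, with initial fluorescence ratio within 5 SD of library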
# TRPC6 activator: activators of mouse TRPC6 channel; Q61143; HEK293-TRPC6 membrane potential dye fluorescence; active compounds read high; B-score at 10 µM; actives 0.13% (n = 310,000); AID 2550;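 active means B-score of the integrated fluorescence ratio above library mean plus 3 SD, and starting fluorescence ratio within library mean plus 5 SD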;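 further: higher score means more depolarization so channel activation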
# TRPC4 block: blocks the mouse TRPC4 cation channel; actives 0.39% (n = 300,000); Q9QUQ5; HEK293 TRPC4beta/mu-opioid, DAMGO-evoked Fluo4 calcium flux; active compounds read low; B-score at 10 µM;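 active means B-score over 3 SD under the library average, no early fluorescence shift, positive overall ratio signal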
#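 Assay system – HEK293 line stably carrying TRPC4beta and mu-opioid receptor · Doses – single dose · Detection – Fluo4 calcium-dye fluorescence, kinetic read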
# DNA FID counter: displaces DNA intercalator in HCV helicase counter-screen | DNA fluorescent intercalator displacement, fluorescence | inhibition, % at 7.9 µM | actives 0.17% (n = 290,000) | AID 1845; in the data active means inhibition above about 37%;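 further: higher means more ethidium bromide displaced from hairpin DNA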
# TRPC4 sel inh 2: second check of whether TRPC6 inhibitors also affect mouse TRPC4; shares compounds with TRPC6 inhibitor; actives 42% (n = 920); HEK293 TRPC4/MOR, membrane potential dye fluorescence; channel activated by saturating DAMGO dose; AID 2776; inhibition, % at 10 µM;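 active means compounds whose fluorescence signal differed from control wells by over 3 SD, either direction, in both duplicate plates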
# TRPC4 spec: tests whether TRPC6 inhibitors also affect mouse TRPC4 | shares compounds with TRPC6 inhibitor | HEK293 TRPC4/mu-opioid, membrane potential fluorescence | activity change, negative = inhibition, % at 10 µM | actives 61% (n = 920) | AID 2777;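 active means rise or fall in signal beyond 3 SD of buffer-only wells in both replicate plates, either sign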;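 further: integrated kinetic ratio of fluorescence range over baseline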
# HEK293 MPD ctr 2-1: second counter-screen for TRPC6 inhibitors: parental HEK293 cells; shares compounds with TRPC6 inhibitor; parental HEK293 membrane potential dye fluorescence; maximal acetylcholine challenge after compound addition; signal change vs control, % at 10 µM; actives 31% (n = 920); AID 2779;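 active means membrane potential signal moving either way by over 3 SD of the maximum-effect control, in both duplicate plates, meaning non-specific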
# HEK293 MPD ctr-1: parental HEK293 nonspecific activity of TRPC6 inhibitors | parental HEK293 membrane potential dye fluorescence | AID 2780 | membrane potential signal change, % at 10 µM | actives 60% (n = 920) | shares compounds with TRPC6 inhibitor;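 active means membrane potential signal shifting up or down by more than 3 SD of buffer-only wells, on both duplicate plates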
# HEK293 MPD ctr-2: parental HEK293 nonspecific activity of TRPC6 modulators; shares compounds with TRPC6 inhibitor; membrane potential dye fluorescence; membrane potential signal change, % at 10 µM; actives 51% (n = 2,400); AID 488924;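 active means membrane potential signal moves up or down beyond 5 SD from buffer-only wells, on both duplicate plates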
# HEK293 MPD ctr 2-2: second counter-screen for TRPC6 modulators: effect in parental HEK293 cells. shares compounds with TRPC6 inhibitor. membrane potential dye fluorescence; after compound, maximal acetylcholine stimulation. inhibition, % at 10 µM. actives 14% (n = 2,400);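 active means membrane potential signal drops by more than 5 SD from the mean control signal, in both duplicate plates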
# TRPC4/MOR mod: tests whether TRPC6 modulators also affect mouse TRPC4 | shares compounds with TRPC6 inhibitor | HEK293 TRPC4/mu-opioid, membrane potential fluorescence | percent change from control (negative = decrease, positive = increase), % at 10 µM | actives 69% (n = 2,400);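 active means membrane potential signal moved up or down beyond 5 SD of buffer control wells, in both duplicate plates, actives on both sides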
# TRPC4/MOR inh 2: second check of whether TRPC6 modulators also affect mouse TRPC4; shares compounds with TRPC6 inhibitor; AID 488928; inhibition, % at 10 µM; HEK293 TRPC4/mu-opioid, membrane potential dye fluorescence; stimulated with maximal-effect DAMGO; actives 55% (n = 2,400);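 active means drop in membrane potential signal beyond 5 SD of the control wells in both duplicate plates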;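 further: TRPC4 counter screen for TRPC6 hits run under conditions tuned for TRPC6 not TRPC4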
# TRPC6 inh conf: mouse TRPC6 inhibitor confirmation | shares compounds with TRPC6 inhibitor | HEK293-TRPC6, membrane potential dye, ACh-evoked depolarization | inhibition, % at 10 µM | actives 43% (n = 3,300) | AID 488960;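 active means fluorescence ratio falls more than 5 SD below the full-stimulation control mean, in both duplicate runs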;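 further: integrated fluorescence ratio of peak minus minimum over baseline after agonist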
# TRPC6 act conf: confirmation of mouse TRPC6 activators | shares compounds with TRPC6 inhibitor | HEK293-TRPC6 membrane potential dye fluorescence, FDSS | activation, % at 10 µM | actives 11% (n = 2,800) | AID 488961;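 active means ratio signal rise beyond 5 SD above unstimulated control wells' mean, seen in both duplicate runs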
# A number is an active result; – = inactive; · = no result shown.
SMILES,TRPC6 inhibitor,TRPC4 agonist,TRPC4 potent,TRPC6 activator,TRPC4 block,DNA FID counter,HEK293 MPD ctr-2,HEK293 MPD ctr 2-2,TRPC4/MOR mod,TRPC4/MOR inh 2,TRPC6 inh conf,TRPC6 act conf,others
CC(NS(=O)(=O)c1ccccc1)C1CC2CCC1C2 (configuration not stated),–,–,–,–,–,·,·,·,·,·,·,·,
O=C1C2CCCCC2C(=O)N1c1ccc(NC2CCN(Cc3ccccc3)CC2)c([N+](=O)[O-])c1 (configuration not stated),-6.35,43,–,–,–,–,–,–,14.5%,51.0%,–,–,
N#CC1=C(N)OC2=C(CC/C2=C\c2ccccc2)C1c1ccccc1 (configuration not stated),–,–,13,27.2,–,–,576.0%,–,21.0%,–,–,48.5%,
O=C(Nc1ccccc1)C1CC(=O)N(Cc2ccccc2)C1 (configuration not stated),–,–,–,–,–,–,·,·,·,·,·,·,
O=C(O)Cn1cc(CN2CCOCC2)c2ccccc21,–,–,–,–,–,–,·,·,·,·,·,·,
CC(NC(=O)C1CCCN1S(=O)(=O)c1cccc2nsnc12)c1ccccc1 (configuration not stated),–,–,–,–,–,–,·,·,·,·,·,·,
CC1(c2nnc(-c3cccc(Cl)c3)o2)CC(c2cccc([N+](=O)[O-])c2)=NO1 (configuration not stated),–,–,–,–,–,–,·,·,·,·,·,·,
CCOC(=O)N1CCN(C(=S)NC(=O)C23CC4CC(CC(C4)C2)C3)CC1,-5,–,–,–,–,–,–,–,–,–,–,–,
Cc1ccc(O)c(Sc2cc(C)ccc2O)c1,-8.44,–,–,–,-6,–,·,·,·,·,70.9%,–,TRPC4 sel inh 2=–;TRPC4 spec=-13.4%;HEK293 MPD ctr 2-1=–;HEK293 MPD ctr-1=-141.0%
Cn1cc(CN2CCN(c3ccccc3)CC2)c2ccccc21,-5.5,–,–,–,–,–,–,–,12%,43%,–,–,
CCN(C(=O)CCNC(=O)Cn1cnc2ccccc2c1=O)c1ccccc1F,–,–,–,–,–,–,·,·,·,·,·,·,
CC(C)CCN1C(=O)CCC1(C)C(=O)NC1CCCCCC1 (configuration not stated),-5.81,–,–,–,–,–,128.5%,–,26.0%,–,–,·,
CN1CCN(/N=C/c2nc(-c3cccc([N+](=O)[O-])c3)n3ccccc23)CC1,-5.2,–,–,–,–,–,-165%,–,-30%,46%,51%,–,
COc1ccc(N=c2cc(-c3ccc(OC)cc3)oc3ccccc23)cc1,-5.54,–,–,–,–,–,-109.0%,–,-25.5%,52.0%,38.0%,–,
CC1(C)Cc2c(cnn2-c2ccc(F)cc2)C(NC(=O)C2=NNC(=O)CC2)C1 (configuration not stated),–,–,–,–,–,–,·,·,·,·,·,·,
COc1cc(S(=O)(=O)N2CCCCCC2)ccc1-n1cnnn1,–,–,–,–,–,–,·,·,·,·,·,·,
CCC(C)COC(=O)C(C#N)c1nc2ccccc2nc1N1CCCCC1 (configuration not stated),–,–,–,–,–,–,·,·,·,·,·,·,
Cn1cc(CN2CCCC(CO)(Cc3cccc(Cl)c3)C2)cn1 (configuration not stated),–,–,–,–,–,–,·,·,·,·,·,·,
Cc1c(Cc2ccccc2)c(NCCCO)n2c(nc3ccccc32)c1C#N,–,–,–,–,–,–,·,·,·,·,·,·,
NC(=O)CC(NC(=O)Cc1ccc(Br)cc1)c1ccc(NC2CCN(Cc3ccccc3)CC2)c([N+](=O)[O-])c1 (configuration not stated),–,–,–,–,–,–,·,·,·,·,·,·,
CC(C)c1ccc2c(c1)C1(NN=C(c3ccccc3)S1)C(=O)N2 (configuration not stated),-5.7,–,11,–,–,–,-150%,–,-33%,75%,46%,–,
O=[N+]([O-])c1ccc(OCCCCN2CCc3ccccc3C2)cc1,-8.4,–,–,–,–,–,·,·,·,·,–,–,TRPC4 sel inh 2=44%;TRPC4 spec=–;HEK293 MPD ctr 2-1=–;HEK293 MPD ctr-1=–
O=C(c1cc2cc(F)ccc2[nH]1)N1CCC(Cc2ccccc2)CC1,–,–,–,–,–,–,·,·,·,·,·,·,
Cc1ccc(S(=O)(=O)N2CCN(C(=O)c3cccc(-n4cccc4)c3)CC2)cc1,-13,–,–,14,–,·,–,–,–,–,–,–,
CCCCN(CCCC)c1cn[nH]c(=O)c1Cl,-6.9,–,–,–,–,–,·,·,·,·,–,·,TRPC4 sel inh 2=–;TRPC4 spec=21%;HEK293 MPD ctr 2-1=–;HEK293 MPD ctr-1=11%
CCCCc1ccc(-c2csc(/C(C#N)=C\c3ccc(C)o3)n2)cc1,-8.41,–,–,–,–,–,·,·,·,·,–,·,TRPC4 sel inh 2=–;TRPC4 spec=–;HEK293 MPD ctr 2-1=–;HEK293 MPD ctr-1=–
CCOC(=O)C1CCN(Cc2cnc(Oc3ccc(C(C)(C)C)cc3)s2)CC1,-6.5,–,–,12,–,–,–,–,8.5%,–,52%,83%,
CN(C)N1C(N)=C(C#N)C(c2ccc3c(c2)OCO3)C2=C1CCCC2=O (configuration not stated),–,–,–,–,–,–,·,·,·,·,·,·,

# From PubChem BioAssay
